Data taken from ChEMBL document CHEMBL1124382, “Synthesis and radioprotective activity of dipeptide cysteamine and cystamine derivatives” (J Med Chem, 1989).
“And” between values parts separate entries of the source, which are not always exact repeats. Identical values can stand only once.

How the values were obtained:
[1] = test system: Mus musculus; test: The compound was tested for radioprotective activity (DRF) in mice 15 min before whole body irradiation with value in braces indicating the administered dose in mg/Kg
[2] = The compound was tested for toxicity in mice, expressed as LD50; format: organism-based; details: in vivo
Outline: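 Three-month-old inbred albino CXVII mice (about 25 g) received compounds dissolved in distilled water by intraperitoneal injection. A preliminary study set the dose range. Five groups of 10 mice then each received a different dose within that range. LD50 was derived by probit analysis.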

[3] = test system: Mus musculus; test: The compound was tested for radioprotective activity (DRF) in mice 2 hours before whole body irradiation with value in braces indicating the administered dose in mg/Kg

Row | SMILES | DRF [1] | LD50 [2] | DRF [3]
1 | CC(=O)SCCNC(=O)CNC(=O)[C@@H](C)N | 1.55 and 1 | 1500 mg/kg | 1
2 | C[C@H](N)C(=O)NCC(=O)NCCSSCCNC(=O)CNC(=O)[C@@H](C)N | 1.35 and 1 | 1500 mg/kg | 
3 | NCC(=O)NCC(=O)NCCSSCCNC(=O)CNC(=O)CN | 1.1 and 1 | 2000 mg/kg | 1
4 | CC(=O)SCCNC(=O)CNC(=O)CN | 1.55 | 2400 mg/kg | 
5 | CC(=O)SCCNC(=O)CN | 1.4 and 1 | 1500 mg/kg | 1
6 | C[C@H](NC(=O)CN)C(=O)NCCSSCCNC(=O)[C@@H](C)NC(=O)CN | 1.1 | 800 mg/kg | 
7 | CC(=O)SCCNC(=O)[C@H](C)NC(=O)CN | 1.25 | 1500 mg/kg | 1
